Tests used:
[1] = biological target: T1, Fatty-acid amide hydrolase 1 (Rattus norvegicus, UniProt P97612); assay: Inhibition of rat brain FAAH assessed as [14C]anandamide hydrolysis
T1 sequence (P97612 whole entry): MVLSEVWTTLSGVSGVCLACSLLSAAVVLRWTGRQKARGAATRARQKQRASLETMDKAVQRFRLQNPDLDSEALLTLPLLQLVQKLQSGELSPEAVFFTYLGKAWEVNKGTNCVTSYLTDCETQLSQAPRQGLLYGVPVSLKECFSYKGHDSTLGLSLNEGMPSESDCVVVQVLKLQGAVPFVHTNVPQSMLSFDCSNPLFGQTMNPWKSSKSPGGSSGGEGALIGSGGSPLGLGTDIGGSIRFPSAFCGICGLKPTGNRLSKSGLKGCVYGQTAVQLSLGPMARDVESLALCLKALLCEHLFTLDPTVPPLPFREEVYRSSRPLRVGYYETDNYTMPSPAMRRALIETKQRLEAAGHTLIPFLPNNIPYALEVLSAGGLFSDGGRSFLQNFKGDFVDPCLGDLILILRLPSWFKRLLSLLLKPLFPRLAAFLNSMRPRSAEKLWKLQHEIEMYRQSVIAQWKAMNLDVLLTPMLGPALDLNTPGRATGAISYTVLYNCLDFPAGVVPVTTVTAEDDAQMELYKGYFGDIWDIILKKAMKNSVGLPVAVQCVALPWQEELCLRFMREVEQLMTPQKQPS
In short: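 Rat brain membranes incubated with [14C]anandamide (6 µM) and increasing compound concentrations in 50 mM Tris-HCl pH 9, 30 min, 37 °C. Mixture extracted with 2 volumes CHCl3/CH3OH (2:1); [14C]ethanolamine in aqueous phase counted by scintillation. IC50 reported; mean of 3 experiments.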

[2] = Inhibition of anandamide membrane transporter in RBL-2H3 cells assessed as [14C]anandamide uptake; type: cell-based, Rattus norvegicus
In short: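 RBL-2H3 cells incubated with [14C]anandamide (4 µM) for 5 min at 37 °C, with or without varying inhibitor concentrations. Medium extracted with CHCl3/CH3OH (2:1); residual radioactivity taken as measure of uptake. IC50 from fit; mean of 3 experiments.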

Cannabinoid receptor 1 = Cannabinoid receptor 1 (Homo sapiens, UniProt P21554); assay: Displacement of [3H]CP-55940 from human CB1 receptor expressed in COS cells; type: cell-based
Cannabinoid receptor 2 = Cannabinoid receptor 2 (Homo sapiens, UniProt P34972); assay: Displacement of [3H]CP-55940 from human CB2 receptor expressed in COS cells; type: cell-based
[3] = biological target: Cannabinoid receptor (Homo sapiens) (UniProt P34972+P21554); assay: Selectivity for human CB2 receptor over human CB1 receptor; type: protein assay
In short: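 Ratio of Ki values from [3H]CP-55,940 (0.5 nM) displacement on P2 membranes of COS cells transfected with human CB1 or CB2; Ki from IC50 by Cheng-Prusoff, mean of 3 experiments.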

Sequence of Cannabinoid receptor 2 (P34972 whole entry): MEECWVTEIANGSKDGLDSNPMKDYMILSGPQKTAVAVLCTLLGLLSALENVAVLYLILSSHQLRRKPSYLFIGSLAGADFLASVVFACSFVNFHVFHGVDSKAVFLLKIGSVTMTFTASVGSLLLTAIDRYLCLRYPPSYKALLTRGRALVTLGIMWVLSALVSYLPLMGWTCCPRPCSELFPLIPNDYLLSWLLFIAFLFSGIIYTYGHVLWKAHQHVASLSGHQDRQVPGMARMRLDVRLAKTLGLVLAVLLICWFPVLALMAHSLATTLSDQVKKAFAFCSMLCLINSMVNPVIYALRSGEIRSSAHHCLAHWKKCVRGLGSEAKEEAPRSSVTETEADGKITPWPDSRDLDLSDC
Sequence of Cannabinoid receptor 1 (P21554 whole entry): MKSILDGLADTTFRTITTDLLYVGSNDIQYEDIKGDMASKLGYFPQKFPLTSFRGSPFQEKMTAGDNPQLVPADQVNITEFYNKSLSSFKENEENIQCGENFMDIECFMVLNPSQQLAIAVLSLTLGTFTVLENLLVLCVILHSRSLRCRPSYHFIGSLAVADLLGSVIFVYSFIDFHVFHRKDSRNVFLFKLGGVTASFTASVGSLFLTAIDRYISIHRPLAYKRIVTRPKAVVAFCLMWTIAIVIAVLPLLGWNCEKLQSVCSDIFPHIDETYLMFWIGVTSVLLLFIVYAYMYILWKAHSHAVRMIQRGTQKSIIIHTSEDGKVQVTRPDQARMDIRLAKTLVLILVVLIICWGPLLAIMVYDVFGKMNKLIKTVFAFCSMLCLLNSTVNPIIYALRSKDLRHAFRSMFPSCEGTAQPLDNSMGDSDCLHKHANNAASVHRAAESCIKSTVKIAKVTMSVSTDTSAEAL
Sequence of Cannabinoid receptor (Homo sapiens) (P21554 whole entry, looked up): as the sequence (P21554 whole entry) above
Sequence of Cannabinoid receptor (Homo sapiens) (P34972 whole entry, looked up): as the sequence (P34972 whole entry) above

| Structure (SMILES) | IC50 [2] [µM] | Ki (Cannabinoid receptor 1) [µM] | other results |
| --- | --- | --- | --- |
| CCCCCCc1ccc(O)cc1OCCCCCCCCCCC(=O)NC1CC1 | 13 |  | IC50 [1]: > 25 µM |
| CCCCCc1cc(O)cc(OCCCCCCCCCCCCCCCC(=O)NC2CC2)c1 |  | > 10 |  |
| O=C(CCCCCCCCCCOc1cccc(O)c1)Nc1ccc(O)cc1 |  |  | Ki (Cannabinoid receptor 2): > 10 µM |
| CCCCCCc1ccc(OCCCCCCCCCCCCCCCC(=O)Nc2ccc(O)cc2)cc1O |  | > 10 |  |
| CCCCCc1cc(O)cc(OCCCCCCCCCCC(=O)NCCO)c1 | 25 |  |  |
| CCCCCCc1ccc(O)cc1OCCCCCC(=O)NCCO |  |  | Ki (Cannabinoid receptor 2): > 10 µM |
| O=C(CCCCCCCCCCCCCCCOc1cccc(O)c1)Nc1ccc(O)cc1 |  |  | Ki (Cannabinoid receptor 2): 10 µM |
| CCCCCCc1ccc(OCCCCCCCCCCC(=O)Nc2ccc(O)cc2)cc1O | > 25 |  | Ki (Cannabinoid receptor 2): > 10 µM |
| O=C(CCCCCCCCCCCCCCCOc1cccc(O)c1)NCCO |  | > 10 |  |
| CCCCCCCCCCCCCCCc1cccc(OCCCCCC(=O)Nc2ccc(O)cc2)c1 | > 25 |  |  |
| CCCCCCc1ccc(O)cc1OCCCCCCCCCCC(=O)NCCO | > 25 |  |  |
| CCCCCCCCCCCCCCCc1cccc(OCCCCCC(=O)NCCO)c1 | > 25 |  |  |
| O=C(CCCCCCCCCCOc1cccc(O)c1)NCCO |  | > 10 |  |
| O=C(CCCCCCCCCCOc1cccc(O)c1)NC1CC1 |  | > 10 |  |
| CCCCCc1cc(O)cc(OCCCCCCCCCCC(=O)NC2CC2)c1 | 17 |  |  |
| CCCCCc1cc(O)cc(OCCCCCCCCCCCCCCCC(=O)Nc2ccc(O)cc2)c1 |  | > 10 |  |
| CCCCCCc1ccc(O)cc1OCCCCCCCCCCC(=O)Nc1ccc(O)cc1 | > 25 |  |  |
| CCCCCCc1ccc(OCCCCCCCCCCC(=O)NC2CC2)cc1O | > 25 | > 10 | Selectivity ratio [3]: 26 |
| CCCCCCc1ccc(OCCCCCCCCCCC(=O)NCCO)cc1O |  | > 10 |  |

— ChEMBL document CHEMBL1139484, “Design, synthesis, and binding studies of new potent ligands of cannabinoid receptors” (J Med Chem, 2005)
